Reference: ChEMBL document CHEMBL1765082, “Aminothiazolomorphinans with mixed κ and μ opioid activity” (J Med Chem, 2011)
Calls of active or inactive are those of the source. No cut-off for these calls is given here.

What was measured:
[1] = molecular target: T1, Kappa-type opioid receptor (Homo sapiens, UniProt P41145); assay: Displacement of [3H]U69593 from human kappa opioid receptor expressed in CHO cells after 60 mins by scintillation counting; assay type: cell-based
Mu-type opioid receptor [2] = molecular target: T2, Mu-type opioid receptor (Homo sapiens, UniProt P35372); assay: Displacement of [3H]DAMGO from human mu opioid receptor expressed in CHO cells after 60 mins by scintillation counting; assay type: cell-based
T2 sequence (P35372 whole entry): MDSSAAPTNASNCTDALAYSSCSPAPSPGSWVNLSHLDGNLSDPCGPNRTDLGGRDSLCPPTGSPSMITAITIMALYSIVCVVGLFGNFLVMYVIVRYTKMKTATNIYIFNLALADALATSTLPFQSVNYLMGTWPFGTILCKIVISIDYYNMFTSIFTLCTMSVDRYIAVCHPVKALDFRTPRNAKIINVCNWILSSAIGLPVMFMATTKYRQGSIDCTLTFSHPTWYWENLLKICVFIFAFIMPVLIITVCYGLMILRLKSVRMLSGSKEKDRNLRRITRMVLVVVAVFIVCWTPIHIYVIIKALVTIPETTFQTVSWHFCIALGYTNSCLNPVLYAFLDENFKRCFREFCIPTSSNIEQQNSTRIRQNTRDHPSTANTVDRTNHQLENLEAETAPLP

[3] = molecular target: Delta-type opioid receptor (Homo sapiens, UniProt P41143); assay: Displacement of [3H]Naltrindole from human delta opioid receptor expressed in CHO cells after 3 hrs by scintillation counting; assay type: cell-based
Chain of Delta-type opioid receptor (P41143 whole entry): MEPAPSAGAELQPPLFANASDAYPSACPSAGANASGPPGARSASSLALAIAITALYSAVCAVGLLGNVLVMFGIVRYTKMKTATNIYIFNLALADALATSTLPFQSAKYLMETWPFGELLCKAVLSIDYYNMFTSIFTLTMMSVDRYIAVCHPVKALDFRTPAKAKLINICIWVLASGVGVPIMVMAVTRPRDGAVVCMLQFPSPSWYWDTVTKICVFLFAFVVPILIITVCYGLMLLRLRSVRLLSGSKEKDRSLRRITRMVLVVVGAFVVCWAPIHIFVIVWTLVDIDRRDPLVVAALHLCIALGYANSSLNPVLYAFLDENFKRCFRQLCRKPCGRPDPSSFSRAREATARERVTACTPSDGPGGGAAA
Summary of the method: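 Membranes from CHO cells expressing human κ, μ or δ opioid receptor were incubated with 12 compound concentrations and a receptor-selective radioligand at 25 °C in 50 mM Tris-HCl, pH 7.5. […] Nonspecific binding was defined with 10 μM naloxone. Ki reported as mean ± SEM, three experiments in triplicate.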

Homo sapiens [4] = species on record: Homo sapiens; assay: Selectivity ratio of Ki for human mu opioid receptor to Ki for human kappa opioid receptor
Homo sapiens [5] = species on record: Homo sapiens; assay: Selectivity ratio of Ki for human delta opioid receptor to Ki for human kappa opioid receptor
[6] = molecular target: T1, Kappa-type opioid receptor; assay: Agonist activity at human kappa opioid receptor expressed in CHO cells assessed as [35S]GTPgammaS binding by scintillation counting relative to control; assay type: functional, cell-based
Summary of the method: (§1)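 Membranes from CHO cells stably expressing human κ (15 μg protein/tube) or μ (7.5 μg protein/tube) opioid receptor, grown in DMEM with 10% FBS at 37 °C, 5% CO2. Twelve agonist concentrations were incubated 60 min at 30 °C in 50 mM Tris-HCl, 3 mM MgCl2, 100 mM NaCl, 0.2 mM EGTA, pH 7.4, with 3 μM GDP and [35S]GTPγS. Filtration, then scintillation counting. Stimulation expressed as percent over basal; ≥3 experiments in triplicate.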

[7] = molecular target: T1, Kappa-type opioid receptor; assay: Agonist activity at human kappa opioid receptor expressed in CHO cells assessed as [35S]GTPgammaS binding by scintillation counting; assay type: functional, cell-based
[8] = molecular target: T1, Kappa-type opioid receptor; assay: Antagonist activity at human kappa opioid receptor expressed in CHO cells assessed as […] in U50488-induced [35S]GTPgammaS binding by scintillation counting; assay type: functional, cell-based
Mu-type opioid receptor [9] = molecular target: T2, Mu-type opioid receptor; assay: Agonist activity at human mu opioid receptor expressed in CHO cells assessed as [35S]GTPgammaS binding by scintillation counting; assay type: functional, cell-based
Mu-type opioid receptor [10] = molecular target: T2, Mu-type opioid receptor; conditions: cho
Mu-type opioid receptor [11] = molecular target: T2, Mu-type opioid receptor; assay: Agonist activity at human mu opioid receptor expressed in CHO cells assessed as [35S]GTPgammaS binding by scintillation counting relative to control; assay type: functional, cell-based; summary of the method: as §1
Mu-type opioid receptor [12] = molecular target: T2, Mu-type opioid receptor; assay: Antagonist activity at human mu opioid receptor expressed in CHO cells assessed as inhibition of DAMGO-induced [35S]GTPgammaS binding at 10 uM by scintillation counting; assay type: functional, cell-based
Mu-type opioid receptor [13] = molecular target: T2, Mu-type opioid receptor

T1 sequence (P41145 whole entry): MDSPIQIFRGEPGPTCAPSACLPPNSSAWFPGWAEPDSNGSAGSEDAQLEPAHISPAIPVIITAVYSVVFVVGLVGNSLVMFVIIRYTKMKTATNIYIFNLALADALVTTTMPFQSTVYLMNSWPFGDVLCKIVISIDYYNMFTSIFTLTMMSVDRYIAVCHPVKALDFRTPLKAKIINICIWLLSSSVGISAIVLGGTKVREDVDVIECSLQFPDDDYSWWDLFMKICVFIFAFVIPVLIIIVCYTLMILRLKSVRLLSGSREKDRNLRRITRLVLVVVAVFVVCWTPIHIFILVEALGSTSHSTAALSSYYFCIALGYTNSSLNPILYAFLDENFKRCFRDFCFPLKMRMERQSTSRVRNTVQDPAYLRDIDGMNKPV

Row | Structure (SMILES) | Ki [1] | Ki (Mu-type opioid receptor [2]) | Ki [3] | Ratio Ki (Homo sapiens [4]) | Ratio Ki (Homo sapiens [5]) | Emax [6] | EC50 [7] | Activity [8] | EC50 (Mu-type opioid receptor [9]) | IC50 (Mu-type opioid receptor [10]) | Emax (Mu-type opioid receptor [11]) | inhibition (Mu-type opioid receptor [12]) | IC50 (Mu-type opioid receptor [13])
1 | CCNC(=S)Nc1nc2cc3c(cc2s1)C[C@@H]1[C@@H]2CCCC[C@]32CCN1CC1CC1 | 18 nM | 130 nM | 150 nM | 7 | 8 |  |  |  |  |  |  |  | 
2 | CCCNc1nc2cc3c(cc2s1)C[C@@H]1[C@@H]2CCCC[C@]32CCN1CC1CC1 | 1.6 nM | 17 nM | 79 nM | 11 | 49 |  |  |  |  |  |  |  | 
3 | CCCNc1nc2cc3c(cc2s1)C[C@@H]1[C@@H]2CCCC[C@]32CCN1CCCF | 5.8 nM | 24 nM | 120 nM | 4 | 21 |  |  |  |  |  |  |  | 
4 | CNc1nc2cc3c(cc2s1)C[C@@H]1[C@@H]2CCCC[C@]32CCN1CC1CC1 | 0.066 nM | 3 nM | 25 nM |  |  | 82% | 14 nM | inactive | 47 nM | Not Active |  |  | 
5 | CCN(C(C)=O)c1nc2cc3c(cc2s1)C[C@@H]1[C@@H]2CCCC[C@]32CCN1CC1CC1 | 13 nM | 86 nM | 740 nM | 4 | 57 |  |  |  |  |  |  |  | 
6 | CC(=O)N(C)c1nc2cc3c(cc2s1)C[C@@H]1[C@@H]2CCCC[C@]32CCN1CC1CC1 | 6.9 nM | 110 nM | 1100 nM | 16 | 160 |  |  |  |  |  |  |  | 
7 | Nc1nc2cc3c(cc2s1)C[C@@H]1[C@@H]2CCCC[C@]32CCN1CCCF | 0.3 nM | 2.7 nM | 54 nM | 9 | 180 | 100% | 32 nM | inactive | 130 nM |  | 65% | 40% | 
8 | c1ccc(Nc2nc3cc4c(cc3s2)C[C@@H]2[C@@H]3CCCC[C@]43CCN2CC2CC2)nc1 | 95 nM | 610 nM | > 10000 nM | 6 |  |  |  |  |  |  |  |  | 
9 | CN(C)c1nc2cc3c(cc2s1)C[C@@H]1[C@@H]2CCCC[C@]32CCN1CCCF | 11 nM | 76 nM | 420 nM | 7 | 38 |  |  |  |  |  |  |  | 
10 | Oc1ccc2c(c1)[C@@]13CCCC[C@H]1[C@@H](C2)N(CC1CC1)CC3 |  |  |  |  |  |  |  | inactive |  |  |  |  | 
11 | CCNc1nc2cc3c(cc2s1)C[C@@H]1[C@@H]2CCCC[C@]32CCN1CCCF | 0.94 nM | 4 nM | 76 nM |  |  | 150% | 89 nM | inactive | 240 nM | Not Active |  |  | 
12 | CN1CC[C@]23CCCC[C@H]2[C@H]1Cc1cc2sc(N)nc2cc13 |  |  |  | 0.17 | 30 |  |  |  |  |  |  |  | 
13 | CCNc1nc2cc3c(cc2s1)C[C@@H]1[C@@H]2CCCC[C@]32CCN1CC1CC1 | 0.151 nM | 4.7 nM | 43 nM |  |  | 190% |  | inactive |  | Not Active |  |  | 
14 | Nc1nc2cc3c(cc2s1)C[C@@H]1[C@@H]2CCCC[C@]32CCN1CC1CC1 |  |  |  | 30 | 590 |  |  | inactive |  | Not Active |  |  | 
15 | Nc1nc2cc3c(cc2s1)C[C@@H]1[C@@H]2CCCC[C@]32CCN1CC1CCC1 |  |  |  | 9 | 290 |  |  | inactive | > 1000 nM |  |  |  | 85 nM
16 | FC(F)(F)CNc1nc2cc3c(cc2s1)C[C@@H]1[C@@H]2CCCC[C@]32CCN1CC1CC1 | 0.84 nM | 21 nM | 180 nM | 25 | 210 | 120% | 120 nM | inactive |  |  |  |  | 
17 | CNc1nc2cc3c(cc2s1)C[C@@H]1[C@@H]2CCCC[C@]32CCN1CC1CCC1 | 2.4 nM | 1.8 nM | 47 nM | 1 | 20 |  |  |  |  |  |  |  | 
18 | Oc1cccc(CNc2nc3cc4c(cc3s2)C[C@@H]2[C@@H]3CCCC[C@]43CCN2CC2CC2)c1 | 3.5 nM | 9.9 nM | 29 nM | 3 | 8 |  |  |  |  |  |  |  | 
19 | COc1cccc(CNc2nc3cc4c(cc3s2)C[C@@H]2[C@@H]3CCCC[C@]43CCN2CC2CC2)c1 | 4.8 nM | 9.1 nM | 34 nM | 2 | 7 |  |  |  |  |  |  |  | 
20 | c1ccc(Nc2nc3cc4c(cc3s2)C[C@@H]2[C@@H]3CCCC[C@]43CCN2CC2CC2)cc1 | 21 nM | 180 nM | 140 nM | 9 | 7 |  |  |  |  |  |  |  | 
21 | CN(C)c1nc2cc3c(cc2s1)C[C@@H]1[C@@H]2CCCC[C@]32CCN1CC1CC1 | 0.45 nM | 10 nM | 65 nM | 22 | 140 | 110% | 46 nM | inactive | 140 nM |  | 57% | 40% | 
22 | CNc1nc2cc3c(cc2s1)C[C@@H]1[C@@H]2CCCC[C@]32CCN1CCCF | 0.71 nM | 7.4 nM | 50 nM |  |  | 170% |  | inactive |  | Not Active |  |  | 
23 | Nc1nc2cc3c(cc2o1)[C@@]12CCCC[C@H]1[C@@H](C3)N(CC1CC1)CC2 |  |  |  | 3 | > 192 |  |  |  |  |  |  |  | 
24 | CCNc1nc2cc3c(cc2s1)C[C@@H]1[C@@H]2CCCC[C@]32CCN1CC1CCC1 | 3.7 nM | 1.1 nM | 91 nM | 0.3 | 25 |  |  |  |  |  |  |  | 
25 | c1ccc(CNc2nc3cc4c(cc3s2)C[C@@H]2[C@@H]3CCCC[C@]43CCN2CC2CC2)cc1 | 2.1 nM | 10 nM | 41 nM | 5 | 20 |  |  |  |  |  |  |  | 
26 | Nc1nc2cc3c(cc2s1)C[C@@H]1[C@@H]2CCCC[C@]32CCN1C[C@@H]1CCCO1 | 0.83 nM | 2.4 nM | 56 nM | 3 | 67 | 190% | 14 nM | inactive | 71 nM | Not Active | 120% |  | 
27 | CC(=O)Nc1nc2cc3c(cc2s1)C[C@@H]1[C@@H]2CCCC[C@]32CCN1CC1CC1 | 13 nM | 57 nM | 750 nM | 4 | 58 |  |  |  |  |  |  |  | 
28 | CC(=O)Nc1nc2cc3c(cc2s1)C[C@@H]1[C@@H]2CCCC[C@]32CCN1CCCF | 1.2 nM | 15 nM | 220 nM | 13 | 180 |  |  |  |  |  |  |  | 
